# Assay outcomes: PubChem, several laboratories
# Rows were chosen to be rich in hits. Some 1.9% of all compounds tested hit in one or more screens of this group.
# VIM-2 inh = blocks Pseudomonas aeruginosa VIM-2 metallo-beta-lactamase. hit rate 0.89% among 290,000. inhibition, % at 5.6 µM. purified VIM-2, nitrocefin hydrolysis, epi-absorbance fluorescence;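 active = inhibition above the mean of all tested compounds plus 3 SD, cutoff set per screening run, cut at about 7.5% in these data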;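 note: red hydrolysis product quenches plate fluorescence so inhibitors raise well fluorescence; 0% = enzyme with DMSO and 100% = DMSO without enzyme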
# core dimer inh = HCV core protein dimerization inhibition | inhibition, % at 5 µM | hit rate 0.33% among 300,000 | TR-FRET GST/Flag-core106 dimerization, 1536-well;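 active = inhibition above the mean of all tested compounds plus 3 SD, set per screening campaign, cut at about 45% in these data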
#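 Test system: GST/Flag-tagged HCV core106 proteins; Medium: KF-containing HEPES buffer, pH 7.45, DTT, CHAPS, BSA; Times: compound-protein-antibody incubation 4 h at 22.5 °C; Detection: TR-FRET 671 and 617 nm emission; Benchmarks: wells lacking GST-core106 and wells with excess unlabelled core106.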
# IMP-1 inhibitor = inhibitors of Pseudomonas aeruginosa IMP-1 metallo-beta-lactamase; inhibition, % at 5.6 µM; purified IMP-1, nitrocefin hydrolysis, epi-absorbance fluorescence; hit rate 0.45% among 290,000;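 active = inhibition above the mean plus 3 SD of all compounds in the same screening run, cut at about 4.5% in these data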;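 note: 0% = IMP-1 with DMSO and 100% = DMSO wells lacking enzyme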
#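 system = purified recombinant IMP-1 beta-lactamase | amount = 0.2 nM IMP-1, as dispensed | medium = HEPES buffer pH 7.1 with ZnSO4 and Brij 35 | times = 25 °C, 15 min preincubation, 25 min reaction | detection = plate fluorescence quenching by hydrolysis product, ex 480/em 530 nm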
# NadD inh = inhibitors of Staphylococcus aureus NadD | purified NadD enzyme, colorimetric absorbance read-out | inhibition, % at 20 µM | hit rate 0.78% among 360,000; in the data active = inhibition above about 26%
# Starred values were filed as active, the others as inactive; · = no result given.
SMILES,VIM-2 inh,core dimer inh,IMP-1 inhibitor,NadD inh
CN1CCN(c2ccc(C(=O)c3ccccc3)cc2[N+](=O)[O-])CC1,8.3*,-6,-2,-3
O=c1cc(CN2CCc3ccccc32)nc2sccn12,-2,86*,-2,15
CCC(=O)NC(c1ccccc1OC)c1ccc2cccnc2c1O (stereo not drawn),-2,-4,-3,3
Cc1c(Cl)cccc1NS(=O)(=O)c1ccc2c(c1)C1C=CCC1C(c1ccc(C(=O)O)cc1)N2 (stereo not drawn),-1,18,30*,34*
CCC1(C)Cc2c(sc3nc(SC)[nH]c(=S)c23)CO1 (stereo not drawn),8.1*,10,-4,·
CC(C)[C@H](NC(=O)c1ccccc1)C(=O)OCC(=O)N1CCN(C(=O)c2ccco2)CC1,0,-2,-1,-1
CCCCCN(C(=O)CCC(=O)OCC(=O)N(CC)C1CCCCC1)c1c(N)n(CCCC)c(=O)[nH]c1=O,·,0,·,1
FCCCOc1ccc(-c2ccnc(-c3ccccc3)n2)cc1,1,4,5.1*,5
CSc1ccccc1NC(=O)c1cc(-c2cccnc2)nc2ccc(Br)cc12,-1,17,6.3*,-1
Cc1c(OC(C)C(=O)N[C@H](C(=O)O)c2ccccc2)ccc2c3c(c(=O)oc12)CCCC3 (stereo partly drawn),7.8*,7,-4,-3
Cc1c(CC(=O)O)c(=O)oc2cc3occ(-c4ccccc4)c3cc12,-5,1,0,2
COc1ccc(-c2cc(=O)oc3cc(OCC(=O)N4C[C@H]5C[C@@H](C4)c4cccc(=O)n4C5)ccc23)cc1,2,0,-1,7
CCOCCCn1c(=N)c(S(=O)(=O)c2ccc(C)cc2)cc2c(=O)n3cc(C)ccc3nc21,4,3,-2,5
Cc1cc(SCC(=O)Nc2c(C)n(C)n(-c3ccccc3)c2=O)n2c(nc3ccccc32)c1C#N,22*,·,-1,·
COc1cccc2c1C(=O)c1c(O)c3c(c(O)c1C2=O)C[C@@](O)(C(=O)CO)C[C@@H]3O[C@H]1C[C@H](N)[C@H](O)[C@H](C)O1,24*,-15,5.7*,19
CCCN(CCC)CCNC(=O)CN1C(=O)COc2ccc(S(=O)(=O)N3CCOCC3)cc21,-3,-10,-2,-6
O=C(O)c1cccc(N2C(=O)c3cccc(Oc4ccc(Cl)cc4)c3C2=O)c1,5,-4,20*,3
N#C/C(=C/c1cn(-c2ccccc2)nc1-c1cccc(S(=O)(=O)N2CCOCC2)c1)C(=O)NCc1ccco1,0,1,-1,2
C=CCSC1=N/C(=C\C=C\c2ccco2)C(=O)S1,-1,65*,0,6
CN(CCc1cn[nH]c1)C(=O)C1CCC(=O)N(CC2CCCCC2)C1 (stereo not drawn),-2,·,-1,0
CCCCn1c(=O)[nH]c(=O)c2c1nc(-c1ccc(C#N)cc1)n2C1CCCC1,-2,58*,-5,25
O=C(OCC(=O)c1ccc(Cl)s1)c1cnccn1,-3,54*,0,9
CC(=O)Nc1ccc(N2C(=O)CSC2c2ccccc2)cc1 (stereo not drawn),-6,-1,4.8*,-2
COc1ccc(C2/C(=C(/O)c3ccc4c(c3)CC(C)O4)C(=O)C(=O)N2CCCN2CCOCC2)cc1 (stereo not drawn),2,6,-2,8
CCOc1ccc(/C=C/C(=O)Nc2ccc(OC)cc2[N+](=O)[O-])cc1,-1,10,0,-10
SMILES,VIM-2 inh,core dimer inh,IMP-1 inhibitor,NadD inh
O=C(CNS(=O)(=O)c1ccc(Cl)c(C(F)(F)F)c1)NC1CCCCC1,·,·,·,-2
C/C=C/C(=O)Nc1cccc(C2=NOC3(C2)C[C@H](C(N)=O)N(C(=O)/C=C/C)C3)c1 (stereo partly drawn),·,1,·,-1
O=C(O)CCCCCN1C(=O)/C(=C/c2cn(-c3ccccc3)nc2-c2cccs2)SC1=S,·,·,·,31*
O=C(CSc1n[nH]c(=O)[nH]c1=O)Nc1ccc2c(c1)C(=O)c1ccccc1C2=O,1,42,-1,54*
COc1ccc(C(=O)Nc2ccc(S(=O)(=O)N3CCc4ccccc43)cc2)cc1,-2,7,-6,1
CCn1c(C)c(C(C)=O)c(N2CCN(c3ccccc3)CC2)nc1=S,2,-3,6.6*,13
COc1cc(OC)c(NC(=O)CN(C)S(=O)(=O)c2ccc(-c3ccc(=O)[nH]n3)s2)cc1Cl,1,53*,1,19
O=C1N=C(N2CCN(c3cccc4ccccc34)CC2)S/C1=C/c1cccs1,-2,67*,0,28*
Cc1ccc(C)c(N2CCN(C(=O)CSc3ccsc3[N+](=O)[O-])CC2)c1,-3,56*,-2,11
O=C(CSc1cccc(C(F)(F)F)c1)NC(=O)NCc1ccco1,-2,51*,-3,8
COc1cc2cc(CCCOC(=O)c3ccc4c(c3)OCO4)oc(=O)c2cc1OC,·,·,·,-11
COc1ccc(Cl)cc1NC(=O)COC(=O)c1cc(NS(=O)(=O)c2cccs2)ccc1O,1,13,-1,33*
COC(=O)c1ccccc1NC(=O)c1cccnc1,1,0,-2,-2
Cc1cc(/C=N/Nc2ccc([N+](=O)[O-])cn2)c(C)n1-c1ccccc1,3,32,0,31*
COC(=O)c1ccc(Oc2coc3cc(OCc4ccc([N+](=O)[O-])cc4)ccc3c2=O)cc1,-2,68*,-3,-4
COc1cc(COc2ccc3c(C)c(CCC(=O)O)c(=O)oc3c2)cc(OC)c1OC,-1,9,-2,-7
CCn1c(=S)sc2c(=O)n(CC(=O)NCCCc3ccccc3)c(C)nc21,-5,-6,12*,2
CCn1cc(S(=O)(=O)c2ccc(C)cc2)c(=O)c2cc(F)c(N3CCN(C)CC3)cc21,7.9*,11,0,-2
COc1cc(C(=O)NCCc2ccc(F)cc2)ccc1OCC(=O)N1CCOCC1,·,-7,·,1
CC(C(=O)NCc1ccco1)n1cc([N+](=O)[O-])cn1 (stereo not drawn),0,-3,-1,-4
Cc1cccc(NC(=O)Cn2c(O)c(N=NC(=O)c3ccccc3O)c3ccccc32)c1,-1,6,-1,35*
Cc1nc2ccccc2nc1N/N=C/c1ccc(O)cc1,7.8*,-4,-1,-4
O=C(Nc1ccc(-c2nc3ccccc3s2)c(OC(=O)c2ccccc2)c1)c1ccccc1,-3,58*,-2,-3
COc1ccc(CN2C(=O)Cc3c2nc(N)c2c(N)nc(N4CCCCC4)c(C#N)c32)cc1,-3,56*,-3,·
CCc1cccc(N(CC(=O)NC2CCCCC2)C(=O)c2csnn2)c1,0,9,-1,1
SMILES,VIM-2 inh,core dimer inh,IMP-1 inhibitor,NadD inh
N=c1oc2c3c4c(cc2cc1C(=O)Nc1ccccc1)CCCN4CCC3,4,39,0,31*
Clc1ccc(CNc2ncnc3[nH]ncc23)cc1Cl,·,·,·,-1
COc1ccc(NC(=O)CCC(=O)c2cccs2)cc1S(=O)(=O)Nc1ccccc1Cl,-2,0,5.2*,-7
CCn1c(=O)c2cc(C(=O)N(C)CC(OC)OC)sc2c2ccccc21,7,-6,-3,-2
Oc1cccc(C=Nc2cccc3ccccc23)c1O,2,10,1,45*
COc1cccc(-c2nc(N3CCCCC3)c3ccccc3n2)c1O,·,6,·,0
O=C(Nc1ccccc1)c1nc2ccccc2s1,-2,-4,-4,2
Cc1ccc2cc(C)c3nnc(SCC(=O)NCc4ccco4)n3c2c1,7,3,-5,12
CCCn1c(=NC(=O)c2ccco2)c(C(=O)OCC)cc2c(=O)n3ccccc3nc21,3,2,-4,-4
CN1CCN(C2=Nc3cc(Cl)ccc3Nc3ccccc32)CC1,-3,-12,-5,-3
CN1CCN(C(=O)c2ccc3c(=O)n(Cc4ccco4)c(=S)[nH]c3c2)CC1,8.3*,-5,-1,-3
